Source: PubChem (several laboratories)
An excerpt weighted towards active compounds, which were near 1.8% of everything screened.
STAT3 activator: STAT3 signaling activation; U3A cells, IL-6 STAT3-luciferase reporter, luminescence; 100% = signal with IL-6 EC80 alone; activation (% of control), % at 5.6 µM; 190,000 tested, 0.91% active;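 active means activation above the screen-wide mean of compound activation plus 3 SD, cut at about 130% in these data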
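System – human U3A cells carrying STAT3-luciferase construct · Probe or stimulus – Interleukin-6, 33 ng/mL · Schedule – compound 1 h, then IL-6 6 h at 37 °C · Signal – luminescence from STAT3-driven luciferase reporter · Evaluation – percent of IL-6-only median luminescence · Benchmarks – IL-6-only high control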
TRAIL sens C8: sensitizes caspase-8 expressing cells to TRAIL. NB7+C8 cells + TRAIL, ATPlite viability luminescence. inhibition (viability loss, TRAIL sensitization), % at 10 µM. 360,000 tested, 1% active;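 active means compounds causing at least 50% loss of cell viability in the single-dose screen, relative to plate controls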
PPC-1+TRAIL kill: compounds killing PPC-1 cancer cells with TRAIL present (potentiator screen, no TRAIL-free arm); PPC-1 cells + TRAIL, ATPLite viability luminescence; cell killing (% activity), % at 4 µM or 5 µM; 220,000 tested, 0.41% active;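 active means cell killing above 50% in the first pass at 4 µM, then a duplicate retest at 5 µM averaging 50% or more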
STAT3 inh: reduces IL-6 driven STAT3 reporter signal | U3A cells, IL-6 STAT3-luciferase reporter, luminescence; host cell line lacks STAT1 | inhibition, % at 5.5 µM | 190,000 tested, 0.89% active | AID 862;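 active means inhibition above the mean inhibition across all screened compounds plus 3 SD, cut at about 44% in these data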
STAT1 blocker: STAT1 signaling inhibition; NIH 3T3 STAT1-luciferase reporter, IFN-gamma, luminescence; inhibition, % at 5.5 µM; 200,000 tested, 0.35% active; AID 920;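 active means inhibition above a set limit, the mean inhibition across all tested compounds plus 3 SD, cut at about 34% in these data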
Large screens that a line does not name were inactive; ! = a repeat was not active.

CCc1ccc(C2c3[nH]c4ccccc4c3CCN2C(=O)c2cc(C)nn2C)cc1 (stereo not given)	STAT3 activator 133.4
c1ccc(C2CC(c3ccccc3)C(c3ccccc3)N2)cc1 (stereo not given)	none (no result: STAT3 activator, PPC-1+TRAIL kill, STAT3 inh, STAT1 blocker)
CC(=O)Nc1ccc(NC(=O)CSc2nnc(NC(=O)c3ccccc3F)s2)cc1	TRAIL sens C8 66.3 (no result: STAT3 activator, PPC-1+TRAIL kill, STAT3 inh, STAT1 blocker)
O=S(=O)(Nc1nc2ccccc2nc1N1CCc2ccccc2C1)c1ccc(Br)cc1	TRAIL sens C8 61.0, PPC-1+TRAIL kill 56.4
COc1ccc(-c2csc(C(C)(O)c3cccc(F)c3)n2)cn1 (stereo not given)	none (no result: STAT3 activator, PPC-1+TRAIL kill, STAT3 inh, STAT1 blocker)
CCn1cc(C(=O)NCc2ccco2)c(=O)c2cc(S(=O)(=O)N3CC(C)CC(C)C3)ccc21 (stereo not given)	TRAIL sens C8 82.9, PPC-1+TRAIL kill 54.9
CC(=O)NC(c1ccc(C)cc1)c1cc([N+](=O)[O-])c2cccnc2c1O (stereo not given)	none
Cc1cc(NC(=O)C2CCCC2)nc2c1c(=O)oc1ccccc12	TRAIL sens C8 70.6
COc1ccc(-c2nn(-c3ccccc3)cc2/C=N/N=C(N)N)cc1OC	PPC-1+TRAIL kill 55.1
COC(=O)[C@H]1C[C@H]1[C@@H](NC(=O)c1ccc[nH]1)c1ccccc1	none (no result: STAT3 activator, PPC-1+TRAIL kill, STAT3 inh, STAT1 blocker)
COc1cccc(-n2c(SCc3ccccn3)nc3c(c2=O)SCC3)c1	none
CC(C(=O)Nc1ccccn1)N1C(=O)C2C3C=CC(C3)C2C1=O (stereo not given)	none
Cc1cc(NC(=O)C2CCCCC2)nc2c1c(=O)oc1ccccc12	none
O=C(O)c1cc(-c2ccc3c(c2)OCCO3)n[nH]1	none
O=C(NCCCN1CCOCC1)c1ccc(Cl)s1	none
COc1ccc(Cl)cc1NC(=O)C(C)Sc1nncn1C (stereo not given)	none
COCCCNc1ccn2nc(-c3ccccc3)cc2n1	TRAIL sens C8 52.6 (no result: STAT3 activator, PPC-1+TRAIL kill, STAT3 inh, STAT1 blocker)
Cc1c(C(=O)Nc2nc3ccccc3[nH]2)oc2ccc(Br)cc12	none
C#CCSc1nnc(-c2ccc(C)cc2)o1	TRAIL sens C8 90.1
Cc1nn(CC(=O)N2CCC(C)CC2)c(=O)c2nn(-c3ccccc3)c(C)c12	none (no result: STAT3 activator, PPC-1+TRAIL kill, STAT3 inh, STAT1 blocker)
CCCCCCCN(C(=O)CCl)c1ccccc1C	TRAIL sens C8 87.6
CC(=O)N1CCc2c(sc(NC(=O)c3ccc([N+](=O)[O-])o3)c2C(N)=O)C1	TRAIL sens C8 61.5 (no result: STAT3 activator, PPC-1+TRAIL kill, STAT3 inh, STAT1 blocker)
CCN1CCN(Cc2ccc(NC(=O)c3ccc(C)c(NC(=O)c4nccn4C)c3)cc2C(F)(F)F)CC1	none (no result: STAT3 activator, STAT3 inh, STAT1 blocker)
C=CCC(=O)N1CCC(n2nccc2NC(=O)CCOc2ccccc2)CC1	none (no result: STAT3 activator, PPC-1+TRAIL kill, STAT3 inh, STAT1 blocker)
Cc1ccc(Nc2nnc(SCC(O)=C(C#N)c3nc4ccccc4[nH]3)s2)c(C)c1	none (no result: STAT3 activator, PPC-1+TRAIL kill, STAT3 inh, STAT1 blocker)
Cc1ccc2nc(-c3ccc(NC(=O)C(C)Sc4nncs4)cc3)sc2c1 (stereo not given)	TRAIL sens C8 51.5 (no result: STAT3 activator, PPC-1+TRAIL kill, STAT3 inh, STAT1 blocker)
O=C(/C=C/c1cc(Br)ccc1F)OCC(=O)N1CCCC1	none (no result: STAT3 activator, PPC-1+TRAIL kill, STAT3 inh, STAT1 blocker)
C/C(=N\NC1=NCCN1)c1ccc(Cl)cc1	none (no result: STAT3 activator, STAT3 inh, STAT1 blocker)
Cc1ccc(SCC(=O)OCC(=O)N(CCC#N)c2ccccc2)cc1C	none (no result: STAT3 activator, PPC-1+TRAIL kill, STAT3 inh, STAT1 blocker)
CCN(C(=O)CC(C)C)c1nnc(Cn2nnc3ccccc32)s1	none
Nc1ccc2c(c1)C(=O)C(=O)c1ccccc1-2	TRAIL sens C8 96.9
Cc1ccc(N(CCC#N)C(=O)CCl)cc1C	TRAIL sens C8 86.6
O=C1C=C(N2CCN(c3ccccn3)CC2)C(=O)c2c(O)ccc(O)c21	TRAIL sens C8 50.3 (no result: STAT3 activator, PPC-1+TRAIL kill, STAT3 inh, STAT1 blocker)
COCCn1c(C)cc(C(=O)COC(=O)/C=C/c2c(C)nn(C3CCS(=O)(=O)C3)c2Cl)c1C (stereo not given)	none (no result: STAT3 activator, PPC-1+TRAIL kill, STAT3 inh, STAT1 blocker)
Cc1cccn2c(=O)c3cc(C(=O)NCCc4ccccc4)c(=N)n(Cc4ccco4)c3nc12	TRAIL sens C8 60.1 (no result: STAT3 activator, PPC-1+TRAIL kill, STAT3 inh, STAT1 blocker)
N#Cc1ccc(C(=O)Nc2cccc3ncccc23)c(F)c1	none
Cc1nc(C(=O)N2CCc3c([nH]c4ccccc34)C2c2cc(F)ccc2F)cs1 (stereo not given)	STAT3 activator 134.1
O=c1cc(-c2cccc(F)c2)[nH]c2ccccc12	STAT3 activator 133.3
CCN1CCN(Cc2ccc(NC(=O)c3cc(NC(=O)c4cncc(-c5ccc(C#N)cc5)c4)cc(OC)c3)cc2C(F)(F)F)CC1	TRAIL sens C8 94.0! (no result: STAT3 activator, STAT3 inh, STAT1 blocker)
